# Measurements published in ChEMBL document CHEMBL4033790, “Design and Synthesis of Novel Deuterated Ligands Functionally Selective for the γ-Aminobutyric Acid Type A Receptor (GABAAR) α6 Subtype with Improved Metabolic Stability and Enhanced Bioavailability” (J Med Chem, 2018).
# Activity calls are given as the source filed them. The calls are words filed in the database; no cut-off is given here.
# Key:
# [1] = Solubility of the compound in 0.01M HCl at pH 2 after 2 hrs by LC-MS analysis; format: physicochemical; conditions: buffer, pH 2, 2 h
# Method in brief: (§1)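 10 mg compound dissolved in 2 mL DMAC; 10 μL of this added to 2 mL DI water (pH 7, sonicated) or 2 mL 0.01 M aq HCl (pH 2), held 2 h at 37 °C. Filtered through 0.45 micron filter, then quantified by LC-MS in SIM mode against calibration curves of standards in DMAC (n = 5); n=3.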
# [2] = biological target: GABA-A receptor; alpha-2/beta-3/gamma-2 (Homo sapiens) (UniProt P18507+P28472+P47869); assay: Positive allosteric modulation of GABA-A receptor alpha2beta3gamma2 (unknown origin) expressed in Xenopus laevis oocytes assessed as potentiation of EC3 GABA induced currents up to 1 uM at -60 mV holding potential by electrophysiological method relative to GABA; format: cell-based
# Method in brief: (§2)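 Stage 5–6 defolliculated Xenopus oocytes were injected with 2.5 ng total mRNA per oocyte: α1, α2, α3 or α5 with β3 and γ2 at 1:1:5, and α4 or α6 with β3 and γ2 at 3:1:5. Oocytes were kept ≥36 h at 18 °C in NDE medium before recording. Compounds were co-applied with GABA titrated to EC3-5 for each oocyte. Curves were fitted with the Hill equation; mean ± SEM from ≥3 oocytes across two batches.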
# Rattus norvegicus [3] = species on record: Rattus norvegicus; assay: Displacement of [3H]-flunitrazepam from rat brain GABA-A receptor benzodiazepine site […] at 10 uM after 60 to 90 mins by scintillation counting
# [4] = biological target: GABA-A receptor; alpha-1/beta-3/gamma-2 (Homo sapiens) (UniProt P14867+P18507+P28472); assay: Positive allosteric modulation of GABA-A receptor alpha1beta3gamma2 (unknown origin) expressed in Xenopus laevis oocytes assessed as potentiation of EC3 GABA induced currents up to 1 uM at -60 mV holding potential by electrophysiological method relative to GABA; format: cell-based; method in brief: as §2
# [5] = biological target: GABA-A receptor; alpha-6/beta-3/gamma-2 (Homo sapiens) (UniProt P18507+P28472+Q16445); assay: Positive allosteric modulation of GABA-A receptor alpha6beta3gamma2 (unknown origin) expressed in Xenopus laevis oocytes assessed as potentiation of EC3 GABA induced currents at 30 uM at -60 mV holding potential by electrophysiological method relative to GABA; format: cell-based; method in brief: as §2
# [6] = Aqueous solubility of the compound in DI water at pH 7 after 2 hrs by LC-MS analysis; format: physicochemical; conditions: buffer, pH 7, 2 h; method in brief: as §1
# Mus musculus = assay: Neurotoxicity in Swiss Webster mouse assessed as induction of motor impairment at 55 mg/kg administered via oral gavage measured after 10 to 60 mins by rotarod method; format: toxicity, organism-based; conditions: in vivo
# Rattus norvegicus [7] = assay: Toxicity in Wistar rat assessed as total distance traveled at 10 mg/kg, ip administered for 45 mins by cued water-maze method (reference value: 8.04 +/- 1.16 meter); format: organism-based; conditions: in vivo, 0.75 h
# [8] = Drug metabolism in mouse liver microsomes assessed as CYP450 mediated-O-demethylated 2-(4-hydroxyphenyl)-7-methoxy-2H-pyrazolo[4,3-c]quinolin-3(5H)-one metabolite formation after 60 mins by LC-MS analysis; format: ADME; conditions: 1 h
# Method in brief: (§3)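 The 60-min samples from the human or mouse liver microsome incubations (10 µM compound, 0.5 mg/mL protein, NADPH regenerating system, 37 °C, pH 7.4) were run on LC-MS in SIM mode with dual ESI/APCI ionization. The method was calibrated to each component's retention time and mass, and the peak intensities of the parent and O-demethylated metabolites were measured.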
# Rattus norvegicus [9] = assay: Toxicity in Wistar rat assessed as peripheral ring distance at 10 mg/kg, ip administered for 45 mins by cued water-maze method (reference value: 67.44 +/- 4.60%); format: organism-based; conditions: in vivo, 0.75 h
# Rattus norvegicus [10] = assay: Toxicity in Wistar rat assessed as grip strength by measuring peak force of pull necessary to overcome strength of animal's grip at 10 mg/kg, ip (reference value: 2.79 +/- 0.16 kg/kg); format: organism-based; conditions: in vivo
# [11] = Drug metabolism in human liver microsomes assessed as CYP450 mediated-O-demethylated 7-hydroxy-2-[4-(trideuteriomethoxy)phenyl]-5H-pyrazolo[4,3-c]quinolin-3-one metabolite formation after 60 mins by LC-MS analysis; format: ADME; conditions: 1 h; method in brief: as §3
# [12] = Drug metabolism in mouse liver microsomes assessed as CYP450 mediated-O-demethylated 7-hydroxy-2-[4-(trideuteriomethoxy)phenyl]-5H-pyrazolo[4,3-c]quinolin-3-one metabolite formation after 60 mins by LC-MS analysis; format: ADME; conditions: 1 h; method in brief: as §3
# Brain [13] = assay: Unbound AUC in Wistar rat brain at 10 mg/kg, ip administered as single dose measured at 5 to 720 mins post dose by HPLC-MS/MS analysis; format: ADME, organism-based; conditions: in vivo
# Method in brief: (§4)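 Free fraction in rat plasma and brain tissue was measured in vitro by rapid equilibrium dialysis. Exposure came from male Wistar rats (250-350 g) given a single 10 mg/kg IP dose, as a 5 mg/ml suspension in 85% water, 14% propylene glycol and 1% Tween 80. Three rats per time point (5–720 min); brain analysed by HPLC-MS/MS after solid-phase extraction.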
# [14] = Drug metabolism in human liver microsomes assessed as CYP450 mediated-O-demethylated 7-hydroxy-2-(4-hydroxyphenyl)-2H-pyrazolo[4,3-c]quinolin-3(5H)-one metabolite formation after 60 mins by LC-MS analysis; format: ADME; conditions: 1 h; method in brief: as §3
# Brain [15] = assay: Fraction unbound in Wistar rat brain at 10 mg/kg, ip administered as single dose measured at 5 to 720 mins post dose by HPLC-MS/MS analysis; format: ADME, organism-based; conditions: in vivo; method in brief: as §4
# Rattus norvegicus [16] = assay: Toxicity in Wistar rat assessed as total distance traveled at 10 mg/kg, ip administered for 45 mins measured for 5 min by elevated plus maze method (reference value: 6.71 +/- 0.56 meter); format: organism-based; conditions: in vivo
# HEK-293T = assay: Cytotoxicity against HEK293T cells assessed as reduction in cell viability up to 400 uM after 48 hrs by CellTiter-Glo assay; format: cell-based; conditions: human
# Method in brief: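 HEK293T and HepG2 cells grown in high-glucose DMEM with non-essential amino acids, 10 mM HEPES, penicillin/streptomycin and 10% heat-inactivated FBS. Cells were harvested with trypsin and plated; compound was pin-transferred 3 h later. Incubation was 48 h, then CellTiter-Glo luminescence was read. Controls were DMSO (negative) and a cytotoxic aminoketone (positive). Quadruplicates, three independent runs, normalized to controls, nonlinear regression.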
Structure (SMILES),solubility [1] [µM],Activity [2] [%],inhibition (Rattus norvegicus [3]),Activity [4] [%],Activity [5] [%],Activity ([5]; tested as the 2H-labelled form),solubility [6] [µM],Activity (Mus musculus),Activity (Rattus norvegicus [7]) [m],Drug metabolism [8],Activity (Rattus norvegicus [9]) [%],Activity (Rattus norvegicus [10]) [kg/kg],Drug metabolism [11],Drug metabolism [12],fAUC (Brain [13]) [ng·h/g],Drug metabolism [14],Fu (Brain [15]),Activity (Rattus norvegicus [16]) [m],Activity (HEK-293T)
COc1ccc(-n2nc3c4ccc(OC)cc4[nH]cc-3c2=O)cc1,27.8,< 0,Active,< 0,900,inactive,24.3,–,–,–,–,–,–,–,–,–,–,–,–
[2H]C([2H])([2H])Oc1ccc(-n2nc3c4ccc(OC)cc4[nH]cc-3c2=O)cc1,–,–,–,–,–,–,–,Non-Toxic,11.01,Metabolite_Detected,67.2,2.67,Metabolite_Detected,Metabolite_Detected,651.72,Metabolite_Detected,0.194,5.84,Non-Toxic
